Experimental data as given in ChEMBL document CHEMBL1143559, “Design of potent and selective 2-aminobenzimidazole-based p38alpha MAP kinase inhibitors with excellent in vivo efficacy” (J Med Chem, 2005).

Legend:
[1] = system: Mus musculus; assay: In vivo threshold minimum effective dose for inhibition of LPS-induced TNF-alpha production in mice after oral administration; type: functional
[2] = species on record: Mus musculus; assay: Inhibitory concentration against TNF-alpha production in mouse macrophages; type: functional
[3] = system: Rattus norvegicus; assay: Inhibition of TNF-alpha production in rat joint after oral administration at 3 mg/Kg; type: functional
[4] = (§1) Area under concentration-curve (from 0-infinity) for a compound in plasma of rats after oral administration; type: ADME; design: time infinity, route oral; settings: rat
[5] = molecular target: Mitogen-activated protein kinase 14 (Homo sapiens, UniProt Q16539); assay: Inhibition of human recombinant Mitogen activated protein kinase p38 alpha activity using ATP[gamma-33P] and EGFR 21mer-peptide
Sequence of Mitogen-activated protein kinase 14 (Q16539 whole entry): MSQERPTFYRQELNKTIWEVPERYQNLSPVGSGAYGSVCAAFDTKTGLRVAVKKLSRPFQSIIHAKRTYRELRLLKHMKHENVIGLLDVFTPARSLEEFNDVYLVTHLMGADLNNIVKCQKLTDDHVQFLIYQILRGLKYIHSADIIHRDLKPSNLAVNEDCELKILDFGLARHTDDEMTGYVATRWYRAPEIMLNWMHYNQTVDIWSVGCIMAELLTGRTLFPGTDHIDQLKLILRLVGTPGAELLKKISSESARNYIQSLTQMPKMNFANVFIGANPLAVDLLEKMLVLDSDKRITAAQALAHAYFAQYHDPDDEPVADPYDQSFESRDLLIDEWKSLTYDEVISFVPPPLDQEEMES
Outline: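 Recombinant human p38α, filter binding format with ATP[γ-33P] and EGFR 21-mer peptide substrate; IC50 in nM, n determinations per compound.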

[6] = system: Rattus norvegicus; assay: In vivo threshold minimum effective dose for inhibition of rat paw-swelling after oral bid dosing for 14 days; type: functional
[7] = system: Rattus norvegicus; assay: In vivo threshold minimum effective dose for inhibition of bone erosion and cartilage destruction in rat after oral bid dosing for 14 days; type: functional
[8] = molecular target: Cytochrome P450 3A4 (Homo sapiens, UniProt P08684); assay: In vitro inhibitory concentration against Cytochrome P450 3A4; type: ADME
Sequence of Cytochrome P450 3A4 (P08684 whole entry): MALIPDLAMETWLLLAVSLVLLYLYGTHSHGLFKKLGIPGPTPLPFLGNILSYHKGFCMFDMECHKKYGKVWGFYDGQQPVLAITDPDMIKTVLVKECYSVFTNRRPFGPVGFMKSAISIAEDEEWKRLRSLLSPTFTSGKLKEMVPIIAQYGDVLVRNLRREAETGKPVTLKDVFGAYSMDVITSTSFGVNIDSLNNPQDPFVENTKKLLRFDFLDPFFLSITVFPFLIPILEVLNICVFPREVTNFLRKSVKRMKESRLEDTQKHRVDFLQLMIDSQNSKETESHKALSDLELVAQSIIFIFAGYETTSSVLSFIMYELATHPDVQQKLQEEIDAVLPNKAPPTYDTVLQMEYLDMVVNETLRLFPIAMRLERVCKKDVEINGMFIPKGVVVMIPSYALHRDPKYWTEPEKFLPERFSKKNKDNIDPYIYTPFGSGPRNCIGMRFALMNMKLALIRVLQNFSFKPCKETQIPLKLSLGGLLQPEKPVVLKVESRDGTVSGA

[9] = Bioavailability of compound in rat plasma after oral administration; type: ADME, organism-based
[10] = as §1; type: ADME; design: route oral, time infinity; settings: rat

Compound	IC50 [2]	AUC 0-inf [4]	IC50 [5]	IC50 [8]	bioavailability [9]	AUC 0-inf [10]	TMED50 [1]	inhibition in vivo at 3 mg/kg [3]	TMED50 [6]	TMED50 [7]
CC(C)S(=O)(=O)n1c(N)nc2ccc(-c3nc(C4CCNCC4)[nH]c3-c3ccccc3)cc21	2880 nM	–	2.7 nM	–	–	–	–	–	–	–
CC(C)S(=O)(=O)n1c(N)nc2ccc(-c3[nH]cnc3-c3ccc(F)cc3)cc21.CS(=O)(=O)O.CS(=O)(=O)O	65.7 nM	1.4 µM·h	4.3 nM	800 nM	–	–	9.6 mg/kg	–	–	–
CC(C)S(=O)(=O)n1c(N)nc2ccc(-c3c(-c4ccc(F)cc4)ncn3C)cc21	720 nM	–	20.7 nM	–	–	–	–	–	–	–
CC(C)S(=O)(=O)n1c(N)nc2ccc(-c3c(-c4ccc(F)cc4)ncn3C3CCNCC3)cc21	4460 nM	–	125 nM	–	–	–	–	–	–	–
Cc1ccc(-n2nc(C(C)(C)C)cc2NC(=O)Nc2ccc(OCCN3CCOCC3)c3ccccc23)cc1 [DORAMAPIMOD]	–	–	–	–	–	–	–	55%	15 mg/kg	30 mg/kg
OCCC#Cc1nc(-c2ccc(F)cc2)c(-c2ccncc2)n1CCCc1ccccc1 [RWJ-67657]	–	–	–	–	–	–	–	< 50%	>30 mg/kg	>30 mg/kg
COc1nccc(-c2c(-c3ccc(F)cc3)ncn2C2CCNCC2)n1 [SB-242235]	–	–	–	–	–	–	–	–	5 mg/kg	7 mg/kg

Further lines, with some results ahead:

IC50 [2]	AUC 0-inf [4]	IC50 [5]	IC50 [8]	bioavailability [9]	AUC 0-inf [10]	Compound	TMED50 [1]	inhibition in vivo at 3 mg/kg [3]	TMED50 [6]	TMED50 [7]
1.6 nM	28.3 µM·h	4.8 nM	–	–	–	CC(C)(C)c1nc(-c2ccc(F)cc2F)c(-c2ccc3nc(N)n(S(=O)(=O)C(C)(C)C)c3c2)[nH]1.CS(=O)(=O)O	5.3 mg/kg	82%	1.5 mg/kg	4.2 mg/kg
47.2 nM	–	4.7 nM	4400 nM	–	–	CCc1nc(-c2ccc(F)cc2)c(-c2ccc3nc(N)n(S(=O)(=O)C(C)C)c3c2)[nH]1.CS(=O)(=O)O	6.5 mg/kg	–	–	–
31.8 nM	3.7 µM·h	4.2 nM	1600 nM	–	–	CC(C)S(=O)(=O)n1c(N)nc2ccc(-c3[nH]cnc3-c3ccccc3)cc21	19.8 mg/kg	–	–	–
3.4 nM	17 µM·h	15.3 nM	–	55%	–	CC(C)S(=O)(=O)n1c(N)nc2ccc(-c3[nH]c(-c4c(Cl)cccc4Cl)nc3-c3ccccc3)cc21.CS(=O)(=O)O	2.5 mg/kg	–	–	–
31.1 nM	13.5 µM·h	15.9 nM	31800 nM	–	–	CC(C)S(=O)(=O)n1c(N)nc2ccc(-c3[nH]c(C(C)(C)C)nc3-c3ccc(F)cc3)cc21.CS(=O)(=O)O.CS(=O)(=O)O	3.9 mg/kg	–	–	–
6 nM	0.9 µM·h	19.9 nM	13000 nM	–	–	CS(=O)(=O)O.CS(=O)(=O)O.Nc1nc2ccc(-c3[nH]c(-c4c(F)cccc4F)nc3-c3ccccc3)cc2n1S(=O)(=O)C1CCCC1	5.1 mg/kg	–	–	–
6.2 nM	14.6 µM·h	4.4 nM	–	–	–	CC(C)S(=O)(=O)n1c(N)nc2ccc(-c3[nH]c(C(C)(C)C)nc3-c3ccc(F)cc3F)cc21.CS(=O)(=O)O	2.2 mg/kg	81%	1.5 mg/kg	8.1 mg/kg
8.8 nM	9.8 µM·h	22.8 nM	–	–	–	CN(C)S(=O)(=O)n1c(N)nc2ccc(-c3[nH]c(-c4c(F)cccc4F)nc3-c3ccccc3)cc21.CS(=O)(=O)O.CS(=O)(=O)O	12.5 mg/kg	–	–	–
10.3 nM	–	4.9 nM	6300 nM	–	5.4 µM·h	CC(C)S(=O)(=O)n1c(N)nc2ccc(-c3nc(-c4c(F)cccc4F)[nH]c3-c3ccccc3)cc21	5.2 mg/kg	–	–	–
28.6 nM	12.8 µM·h	4.5 nM	6100 nM	–	–	CC(C)c1nc(-c2ccc(F)cc2)c(-c2ccc3nc(N)n(S(=O)(=O)C(C)C)c3c2)[nH]1.CS(=O)(=O)O	4.9 mg/kg	–	–	–
27.9 nM	–	5.5 nM	5300 nM	–	–	CC(C)CN1CCC(c2nc(-c3ccc4nc(N)n(S(=O)(=O)C(C)C)c4c3)c(-c3ccccc3)[nH]2)CC1	7.3 mg/kg	–	–	–
